In ChEMBL document CHEMBL3232959, “Design, synthesis and biological evaluation of small-azo-dyes as potent Vesicular Glutamate Transporters inhibitors” (Eur J Med Chem, 2014) one finds inhibition, IC50 and Activity data, which are given here for 33 molecules.

What is called inhibition is the drop in the measured response relative to a control, in per cent. For orientation: IC50 means the concentration at which inhibition is half-maximal.

Test [1] is filed under the species Rattus norvegicus. Put plainly: Inhibition of rat brain VGLUT assessed as inhibition of [3H]glutamate uptake into vesicles at 250 uM after 10 mins by scintillation spectrophotometry.
Test [2] is described as follows: Inhibition of rat brain VGLUT assessed as inhibition of [3H]glutamate uptake into vesicles after 10 mins by scintillation spectrophotometry. The method, boiled down: (§1)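 Crude rat synaptic vesicles were incubated at 37 °C in 10 mM HEPES-KOH pH 7.4 with 4 mM MgSO4, 4 mM KCl, 1 mM L-aspartate and test compound in DMSO. Uptake was started with ATP/Glu containing [3H]Glu and run for 10 min. It was stopped with ice-cold buffer, GF/C filtered, washed 4 times and counted by scintillation. Blanks without ATP or with CCCP/Trypan Blue were subtracted to give ATP-dependent uptake. At least triplicate.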

For test [3], the species on record is Rattus norvegicus. Kind of test: Inhibition of rat brain VGLUT assessed as inhibition of [3H]glutamate uptake into vesicles at 20 uM after 10 mins by scintillation spectrophotometry. Put shortly: as §1
Test [4] has as its target Synaptic vesicular amine transporter VMAT2 (Rattus norvegicus) (UniProt Q01827). Kind of test: Inhibition of rat vesicular monoamine transporter 2 assessed as inhibition of dopamine uptake at 200 uM.
Test [5] can be described thus: Competitive inhibition of rat brain VGLUT assessed as inhibition of [3H]glutamate uptake into vesicles after 10 mins by scintillation spectrophotometry. Put shortly:
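Crude rat synaptic vesicles (50 µg aliquots) incubated in 10 mM HEPES-KOH pH 7.4, sucrose, 4 mM MgSO4, 4 mM KCl, L-aspartate. Uptake started with ATP plus Glu and [3H]Glu, 10 min at 37 °C. Compounds added from DMSO, final 0.20 nM upward. Ice-cold buffer stop, GF/C filtration, four washes, scintillation counting. Uptake without ATP or with CCCP/Trypan Blue subtracted; at least triplicate.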

Test [6] is filed under the species Homo sapiens. Put plainly: Agonist activity at mGluR (unknown origin) at 200 uM by cell-based assay.
For test [7], the species on record is Homo sapiens. Kind of test: Antagonist activity at mGluR (unknown origin) at 200 uM by cell-based assay.

Calls of active or inactive are those of the source. No cut-off for these calls is given here.

For the molecule `O=C(O)c1cc(C(=O)O)c2ccccc2n1`, the inhibition entry in test [1] was “inactive”.
On to `O=C(O)c1cc(C(=O)O)c2cc(/N=N/c3ccc(-c4ccccc4)cc3)ccc2n1`, for which the IC50 in test [2] was 288000 nM.
As for `Nc1cc(S(=O)(=O)O)cc2c1C(=O)/C(=N\Nc1ccc(C(=O)O)cc1C(F)(F)F)C(S(=O)(=O)O)=C2`, the inhibition in test [3] came out at 76%. In addition, the inhibition entry in test [4] is “inactive”. In test [2], the IC50 is 6800 nM.
For `Cc1cc(-c2ccc(/N=N/c3ccc4c(S(=O)(=O)O)cc(S(=O)(=O)O)c(N)c4c3O)c(C)c2)ccc1/N=N/c1ccc2c(S(=O)(=O)O)cc(S(=O)(=O)O)c(N)c2c1O` [EVANS BLUE], the IC50 in test [2] worked out at 87 nM.
In the case of `O=C1C(S(=O)(=O)O)=Cc2cc(S(=O)(=O)O)ccc2/C1=N/Nc1ccc(I)cc1Cl`, the inhibition result in test [3] was “inactive”.
For the molecule `Cc1cc(C(=O)O)ccc1N/N=C1\C(=O)c2c(N)cc(S(=O)(=O)O)cc2C=C1S(=O)(=O)O`, in test [3], the inhibition was determined as 15%. Also, the inhibition result in test [4] was “inactive”.
On to `Nc1cc(S(=O)(=O)O)cc2c1C(=O)/C(=N\Nc1ccc(I)cc1Cl)C(S(=O)(=O)O)=C2`, for which the inhibition in test [3] was 45%. In addition, the inhibition entry in test [4] was “inactive”.
For `Nc1cc(S(=O)(=O)O)cc2c1C(=O)/C(=N\Nc1ccc(C(=O)O)cc1Cl)C(S(=O)(=O)O)=C2` the same measures were 55% and “inactive”.
For `Nc1cc(S(=O)(=O)O)cc2c1C(=O)/C(=N\Nc1ccc(C(=O)O)cc1F)C(S(=O)(=O)O)=C2`, the inhibition in test [3] was found to be 18%. Further, the inhibition entry in test [4] is “inactive”.
In the case of `Nc1ccc(-c2ccc(N/N=C3\C(=O)c4c(N)cc(S(=O)(=O)O)cc4C=C3S(=O)(=O)O)c(F)c2)cc1F`, the inhibition in test [3] stood at 74%. The inhibition result in test [4] was “inactive”. Besides, the 50% inhibitory concentration (IC50) in test [2] came out at 4800 nM.
Turning to `O=C(O)c1cc(C(=O)O)c2cccc(O)c2n1`, the IC50 in test [2] turned out to be 286000 nM.
For the molecule `Cc1cc(-c2ccc(/N=N/c3c(S(=O)(=O)O)cc4cc(S(=O)(=O)O)cc(N)c4c3O)c(C)c2)ccc1/N=N/c1c(S(=O)(=O)O)cc2cc(S(=O)(=O)O)cc(N)c2c1O` [TRYPAN BLUE], the IC50 in test [5] worked out at 100 nM; in test [2] it was 50 nM.
Regarding `Nc1ccc(-c2ccc(N/N=C3\C(=O)c4c(N)cc(S(=O)(=O)O)cc4C=C3S(=O)(=O)O)c(C(F)(F)F)c2)cc1C(F)(F)F`, the inhibition in test [3] was 98%. In addition, the inhibition result in test [4] was “inactive”. The IC50 in test [2] turned out to be 1800 nM.
With `Nc1cc(S(=O)(=O)O)cc2c1C(=O)/C(=N\Nc1c(O)c(F)c(Br)c(F)c1F)C(S(=O)(=O)O)=C2`, the inhibition in test [3] turned out to be 39%. In addition, the inhibition entry in test [4] is “inactive”.
`Cc1cc(Br)cc(C)c1N/N=C1\C(=O)c2c(N)cc(S(=O)(=O)O)cc2C=C1S(=O)(=O)O`: in test [3], the inhibition turned out to be 77%. The inhibition result in test [4] is “inactive”. The IC50 in test [2] stood at 2100 nM.
Regarding `COc1cc(C(=O)O)ccc1N/N=C1\C(=O)c2c(N)cc(S(=O)(=O)O)cc2C=C1S(=O)(=O)O`, the inhibition in test [3] was found to be 25%. The inhibition result in test [4] is “inactive”.
For `Nc1cc(S(=O)(=O)O)cc2c1C(=O)/C(=N\Nc1ccc(C(=O)O)cc1)C(S(=O)(=O)O)=C2` the same measures were 15% and “inactive”.
`Nc1cc(S(=O)(=O)O)cc2c1C(=O)/C(=N\Nc1ccc(Br)cc1)C(S(=O)(=O)O)=C2`: the inhibition in test [3] is 33%. Further, the inhibition entry in test [4] was “inactive”.
`Nc1cc(S(=O)(=O)O)cc2c1C(=O)/C(=N\Nc1ccc(I)cc1F)C(S(=O)(=O)O)=C2`: the inhibition in test [3] stood at 46%. Also, the inhibition entry in test [4] is “inactive”.
Turning to `Cc1cc(I)ccc1N/N=C1\C(=O)c2c(N)cc(S(=O)(=O)O)cc2C=C1S(=O)(=O)O`, in test [3], the inhibition was 83%. Moreover, in test [4], the inhibition result is “inactive”. The outcome in test [6] and in test [7] was inactive. Moreover, the IC50 in test [2] came out at 2100 nM.
Consider `Nc1cc(S(=O)(=O)O)cc2c1C(=O)/C(=N\Nc1ccc(I)cc1C(F)(F)F)C(S(=O)(=O)O)=C2`, for which, in test [3], the inhibition came to 83%. The inhibition entry in test [4] was “inactive”. Further, the IC50 in test [2] came out at 5800 nM.
Take `N=c1ccc2c(=O)/c(=N\Nc3ccc(I)cc3Cl)c(S(=O)(=O)O)cc=2/c1=N/Nc1ccc(I)cc1Cl`: the inhibition result in test [3] was “inactive”.
For `Cc1cc(C(=O)O)cc(C)c1N/N=C1\C(=O)c2c(N)cc(S(=O)(=O)O)cc2C=C1S(=O)(=O)O`, the inhibition in test [3] was found to be 5%. The inhibition entry in test [4] was “inactive”.
In the case of `Nc1cc(S(=O)(=O)O)cc2c1C(=O)/C(=N\Nc1c(F)c(F)c(-c3c(F)c(F)c(N)c(F)c3F)c(F)c1F)C(S(=O)(=O)O)=C2`, the inhibition in test [3] is 96%. Also, the inhibition entry in test [4] was “inactive”. The concentration for half-maximal inhibition (IC50) in test [2] was found to be 3300 nM.
On to `Nc1cc(S(=O)(=O)O)cc2cc(S(=O)(=O)O)cc(O)c12`, for which, in test [3], the inhibition entry was “inactive”.
For the molecule `COc1cc(Br)ccc1N/N=C1\C(=O)c2c(N)cc(S(=O)(=O)O)cc2C=C1S(=O)(=O)O`, in test [3], the inhibition amounted to 42%. Besides, the inhibition result in test [4] is “inactive”. Further, the IC50 in test [2] is > 20000 nM.
Turning to `O=C1/C(=N\Nc2ccc(I)cc2Cl)C(S(=O)(=O)O)=Cc2cc(S(=O)(=O)O)ccc21`, the inhibition result in test [3] is “inactive”.
Consider `Nc1ccc(-c2ccc(N/N=C3\C(=O)c4c(N)cc(S(=O)(=O)O)cc4C=C3S(=O)(=O)O)c(Cl)c2)cc1Cl`, for which the inhibition in test [3] is 88%. Further, the inhibition result in test [4] was “inactive”. Moreover, the result in test [6] and in test [7] was inactive. In addition, the IC50 in test [2] is 1600 nM.
With `Cc1cc(-c2ccc(N/N=C3\C(=O)c4c(N)cc(S(=O)(=O)O)cc4C=C3S(=O)(=O)O)c(C)c2)ccc1N`, the inhibition in test [3] turned out to be 52%. Besides, the inhibition entry in test [4] was “inactive”.
Turning to `O=C(O)c1cc(C(=O)O)c2cc(/C=C/c3ccccc3)ccc2n1`, the concentration for half-maximal inhibition (IC50) in test [2] came out at 40000 nM.
In the case of `Nc1cc(S(=O)(=O)O)cc2c1C(=O)/C(=N\Nc1c(O)c(F)c(C(=O)O)c(F)c1F)C(S(=O)(=O)O)=C2`, the inhibition in test [3] stood at 18%. In test [4], the inhibition entry is “inactive”.
Turning to `COc1cc(-c2ccc(/N=N/c3ccc4c(S(=O)(=O)O)cc(S(=O)(=O)O)c(N)c4c3O)c(OC)c2)ccc1/N=N/c1ccc2c(S(=O)(=O)O)cc(S(=O)(=O)O)c(N)c2c1O` [CHICAGO SKY BLUE], the IC50 in test [2] was 3000 nM.
On to `Nc1ccc(-c2ccc(N/N=C3\C(=O)c4c(N)cc(S(=O)(=O)O)cc4C=C3S(=O)(=O)O)cc2)cc1`, for which the inhibition in test [3] is 25%. The inhibition entry in test [4] is “inactive”.
